Assay results as given in ChEMBL document CHEMBL3627606, “Development of Novel, CNS Penetrant Positive Allosteric Modulators for the Metabotropic Glutamate Receptor Subtype 1 (mGlu1), Based on an N-(3-Chloro-4-(1,3-dioxoisoindolin-2-yl)phenyl)-3-methylfuran-2-carboxamide Scaffold, That Potentiate Wild Type and Mutant mGlu1 Receptors Found in …” (J Med Chem, 2015).

Key:
[1] = molecular target: T1, Metabotropic glutamate receptor 1 (Homo sapiens, UniProt Q13255); test: Negative allosteric modulation of human mGlu1 receptor in HEK293 cells assessed as potentiation of glutamate-induced calcium mobiliztion by Fluo-4AM dye based fluorescence analysis; format: functional, cell-based
Target sequence in this assay (Q13255 whole entry): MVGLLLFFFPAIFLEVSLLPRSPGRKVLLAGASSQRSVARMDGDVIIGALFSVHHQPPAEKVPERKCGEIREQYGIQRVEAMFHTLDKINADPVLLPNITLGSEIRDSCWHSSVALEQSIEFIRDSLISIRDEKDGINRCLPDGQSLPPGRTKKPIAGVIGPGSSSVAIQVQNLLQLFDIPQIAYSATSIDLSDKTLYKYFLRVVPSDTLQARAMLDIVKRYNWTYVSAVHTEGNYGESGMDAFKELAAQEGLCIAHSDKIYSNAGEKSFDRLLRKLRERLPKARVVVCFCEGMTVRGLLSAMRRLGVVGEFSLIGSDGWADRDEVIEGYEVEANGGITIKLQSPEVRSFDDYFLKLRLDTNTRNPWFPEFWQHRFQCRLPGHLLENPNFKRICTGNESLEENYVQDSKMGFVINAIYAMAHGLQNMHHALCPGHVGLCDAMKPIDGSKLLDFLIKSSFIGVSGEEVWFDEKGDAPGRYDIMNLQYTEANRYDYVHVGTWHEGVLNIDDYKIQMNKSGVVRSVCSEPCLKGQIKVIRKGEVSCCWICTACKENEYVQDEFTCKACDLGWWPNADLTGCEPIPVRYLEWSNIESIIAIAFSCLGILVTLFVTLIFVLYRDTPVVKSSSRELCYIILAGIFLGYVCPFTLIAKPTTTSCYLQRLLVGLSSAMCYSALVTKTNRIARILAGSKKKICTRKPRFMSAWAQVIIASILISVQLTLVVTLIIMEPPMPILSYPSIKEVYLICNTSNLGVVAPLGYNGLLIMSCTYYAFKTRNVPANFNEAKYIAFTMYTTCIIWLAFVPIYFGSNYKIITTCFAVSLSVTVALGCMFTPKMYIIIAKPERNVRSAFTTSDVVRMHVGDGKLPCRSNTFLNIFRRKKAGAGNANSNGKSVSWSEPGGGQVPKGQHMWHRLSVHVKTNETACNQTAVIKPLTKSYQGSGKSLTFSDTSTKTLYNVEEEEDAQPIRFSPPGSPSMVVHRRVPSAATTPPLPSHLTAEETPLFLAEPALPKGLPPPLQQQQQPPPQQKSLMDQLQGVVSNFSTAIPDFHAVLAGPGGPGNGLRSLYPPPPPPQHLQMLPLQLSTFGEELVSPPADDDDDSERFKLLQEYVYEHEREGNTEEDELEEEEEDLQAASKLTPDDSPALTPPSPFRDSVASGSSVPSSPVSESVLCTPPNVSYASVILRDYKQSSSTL

Cytochrome P450 2C9 = Cytochrome P450 2C9 (Homo sapiens, UniProt P11712); test: Inhibition of CYP2C9 in human liver microsomes by LC-MS/MS analysis; format: ADME
Chain of Cytochrome P450 2C9 (P11712 whole entry): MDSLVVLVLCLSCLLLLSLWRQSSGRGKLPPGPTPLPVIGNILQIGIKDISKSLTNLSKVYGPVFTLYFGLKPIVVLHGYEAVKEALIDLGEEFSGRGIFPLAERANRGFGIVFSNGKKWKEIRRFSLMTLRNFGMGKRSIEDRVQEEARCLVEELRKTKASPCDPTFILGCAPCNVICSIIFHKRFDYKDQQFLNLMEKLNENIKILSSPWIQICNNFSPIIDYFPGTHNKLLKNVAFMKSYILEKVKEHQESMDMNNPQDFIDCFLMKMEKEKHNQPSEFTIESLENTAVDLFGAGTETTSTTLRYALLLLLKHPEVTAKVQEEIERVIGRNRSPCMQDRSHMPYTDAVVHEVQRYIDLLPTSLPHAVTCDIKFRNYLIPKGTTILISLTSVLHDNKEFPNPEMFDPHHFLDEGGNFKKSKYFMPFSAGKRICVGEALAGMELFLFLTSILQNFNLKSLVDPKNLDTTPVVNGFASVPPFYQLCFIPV

[2] = molecular target: Metabotropic glutamate receptor 5 (Homo sapiens) (UniProt P41594); test: Positive allosteric modulation of mGlu5 receptor (unknown origin) assessed as potentiation of glutamate-induced response by cell-based assay
Summary of the method: (§1)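 Selectivity counterscreen at the other mGlu subtypes using the standard fold-shift paradigm. Compound was tested at 10 μM against the glutamate concentration-response curve, and the shift of that curve was read.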

[3] = molecular target: Metabotropic glutamate receptor 2 (Homo sapiens) (UniProt Q14416); test: Positive allosteric modulation of mGlu2 receptor (unknown origin) assessed as potentiation of glutamate-induced response by cell-based assay; summary of the method: as §1
Plasma [4] = test: Drug metabolism in human plasma assessed as 4-chloro-2-(2-chloro-4-(3-methylfuran-2-carboxamido)phenylcarbamoyl)benzoic acid level at 10 uM after 4 hrs by mass spectrometry; format: ADME, cell-free
Plasma [5] = test: Drug metabolism in rat plasma assessed as N-(4-amino-3-chlorophenyl)-3-methylfuran-2-carboxamide level at 10 uM after 4 hrs by mass spectrometry; format: ADME, cell-free
[6] = Half life in Sprague-Dawley rat at 0.2 mg/kg, iv by LC-MS/MS analysis; conditions: in vivo
Plasma [7] = test: Metabolic stability in human plasma; format: ADME, cell-free
Summary of the method: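 Compound incubated at 10 μM in rat or human plasma at 37 °C. Samples taken at 0 and 4 h were analysed by mass spectrometry for parent and metabolites.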

[8] = molecular target: Metabotropic glutamate receptor 3 (Homo sapiens) (UniProt Q14832); test: Positive allosteric modulation of mGlu3 receptor (unknown origin) assessed as potentiation of glutamate-induced response by cell-based assay; summary of the method: as §1
Plasma [9] = test: Drug metabolism in rat plasma assessed as 4-chloro-2-(2-chloro-4-(3-methylfuran-2-carboxamido)phenylcarbamoyl)benzoic acid level at 10 uM after 4 hrs by mass spectrometry; format: ADME, cell-free
[10] = molecular target: Metabotropic glutamate receptor 8 (Homo sapiens) (UniProt O00222); test: Positive allosteric modulation of mGlu8 receptor (unknown origin) assessed as potentiation of glutamate-induced response by cell-based assay; summary of the method: as §1
[11] = Drug concentration in Sprague-Dawley rat brain at 0.2 mg/kg, iv after 0.25 hrs by LC-MS/MS analysis; conditions: read-out: Drug uptake
[12] = molecular target: T1, Metabotropic glutamate receptor 1; test: Agonist activity at human mGlu1 receptor in HEK293 cells assessed as calcium mobilization at 10 uM by Fluo-4AM dye based fluorescence analysis; format: functional, cell-based
Target sequence in this assay (Q13255 19-1194 limits assumed): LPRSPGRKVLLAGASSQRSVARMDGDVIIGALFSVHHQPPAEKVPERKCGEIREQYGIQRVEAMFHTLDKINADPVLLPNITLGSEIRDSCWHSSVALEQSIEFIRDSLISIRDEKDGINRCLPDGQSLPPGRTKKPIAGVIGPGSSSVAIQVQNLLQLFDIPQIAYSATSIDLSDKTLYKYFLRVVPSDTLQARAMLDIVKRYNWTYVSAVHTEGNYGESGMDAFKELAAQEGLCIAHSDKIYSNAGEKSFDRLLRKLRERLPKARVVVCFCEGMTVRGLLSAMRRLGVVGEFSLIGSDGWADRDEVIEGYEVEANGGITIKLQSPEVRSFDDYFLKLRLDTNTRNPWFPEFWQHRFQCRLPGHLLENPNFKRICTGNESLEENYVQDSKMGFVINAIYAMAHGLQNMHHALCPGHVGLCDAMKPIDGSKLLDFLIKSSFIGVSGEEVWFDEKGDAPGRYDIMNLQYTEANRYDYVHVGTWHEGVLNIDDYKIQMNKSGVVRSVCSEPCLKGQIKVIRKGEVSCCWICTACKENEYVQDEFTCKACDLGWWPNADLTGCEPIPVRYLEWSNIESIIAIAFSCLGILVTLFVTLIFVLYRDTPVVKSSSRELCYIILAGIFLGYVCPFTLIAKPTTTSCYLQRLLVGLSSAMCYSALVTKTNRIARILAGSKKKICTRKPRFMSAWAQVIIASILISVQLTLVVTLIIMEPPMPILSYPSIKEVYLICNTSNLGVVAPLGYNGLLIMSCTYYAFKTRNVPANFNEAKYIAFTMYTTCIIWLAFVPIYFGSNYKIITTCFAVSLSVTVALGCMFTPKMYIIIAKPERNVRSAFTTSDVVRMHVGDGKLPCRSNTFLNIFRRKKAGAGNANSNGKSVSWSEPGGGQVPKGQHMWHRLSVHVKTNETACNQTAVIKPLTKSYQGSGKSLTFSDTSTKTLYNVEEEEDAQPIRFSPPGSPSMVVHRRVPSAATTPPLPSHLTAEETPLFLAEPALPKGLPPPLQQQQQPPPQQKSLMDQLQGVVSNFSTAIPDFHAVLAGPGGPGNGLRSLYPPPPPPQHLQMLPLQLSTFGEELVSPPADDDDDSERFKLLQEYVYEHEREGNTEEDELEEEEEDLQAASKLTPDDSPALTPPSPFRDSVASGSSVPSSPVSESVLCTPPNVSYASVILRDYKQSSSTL

[13] = molecular target: Metabotropic glutamate receptor 1 (Rattus norvegicus, UniProt P23385); test: Positive allosteric modulation of rat mGlu1 receptor assessed as potentiation of glutamate-induced calcium mobiliztion by cell based assay; format: functional
Summary of the method: (§2)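 Rat mGlu1 WT calcium mobilization concentration-response curves. EC50 and % Glu Max were derived from the curves.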

Rattus norvegicus = test: Volume of distribution at steady state in Sprague-Dawley rat at 0.2 mg/kg, iv by LC-MS/MS analysis; conditions: in vivo
Cytochrome P450 1A2 = molecular target: T2, Cytochrome P450 1A2 (Homo sapiens, UniProt P05177); test: Inhibition of CYP1A2 in human liver microsomes by LC-MS/MS analysis; format: ADME
T2 sequence (P05177 whole entry): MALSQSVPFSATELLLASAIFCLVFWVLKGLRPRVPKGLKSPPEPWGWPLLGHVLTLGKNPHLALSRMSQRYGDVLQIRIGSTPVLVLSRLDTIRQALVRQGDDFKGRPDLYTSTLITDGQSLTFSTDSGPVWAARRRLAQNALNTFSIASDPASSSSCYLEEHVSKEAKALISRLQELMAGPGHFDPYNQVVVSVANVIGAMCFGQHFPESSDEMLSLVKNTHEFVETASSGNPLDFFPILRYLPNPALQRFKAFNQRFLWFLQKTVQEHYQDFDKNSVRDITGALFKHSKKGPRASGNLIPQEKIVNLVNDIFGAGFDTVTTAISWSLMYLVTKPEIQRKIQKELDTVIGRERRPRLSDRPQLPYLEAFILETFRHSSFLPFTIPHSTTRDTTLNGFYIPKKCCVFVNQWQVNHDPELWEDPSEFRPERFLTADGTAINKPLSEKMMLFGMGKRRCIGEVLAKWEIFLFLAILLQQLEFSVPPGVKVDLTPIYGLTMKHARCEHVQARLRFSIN

[14] = molecular target: T1, Metabotropic glutamate receptor 1; test: Positive allosteric modulation of human mGlu1 receptor in HEK293 cells assessed as potentiation of glutamate-induced calcium mobiliztion by Fluo-4AM dye based fluorescence analysis; format: functional, cell-based; conditions: read-out: EC50
Target sequence in this assay (Q13255 whole entry): as the sequence (Q13255 whole entry) above

[15] = Plasma concentration in Sprague-Dawley rat at 0.2 mg/kg, iv after 0.25 hrs by LC-MS/MS analysis
Plasma [16] = test: Drug metabolism in human plasma assessed as N-(4-amino-3-chlorophenyl)-3-methylfuran-2-carboxamide level at 10 uM after 4 hrs by mass spectrometry; format: ADME, cell-free
[17] = Plasma clearance in Sprague-Dawley rat at 0.2 mg/kg, iv by LC-MS/MS analysis
Plasma [18] = test: Drug metabolism in human plasma assessed as 5-chloro-2-(2-chloro-4-(3-methylfuran-2-carboxamido)phenylcarbamoyl)benzoic acid level at 10 uM after 4 hrs by mass spectrometry; format: ADME, cell-free
Mus musculus [19] = test: Toxicity in C57BL/6 mouse assessed as seizure activity at 100 mg/kg, ip administered as single dose measured for 3 hrs; format: organism-based; conditions: in vivo
Summary of the method: (§3)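 Male C57Bl/6 mice (25−30 g) dosed ip in 10% Tween 80 at 10 mL/kg: the mGlu5 ago-PAM at 1 or 3 mg/kg, the mGlu1 PAMs at 100 mg/kg. Behaviour was monitored continuously for 3 h and scored on a modified Racine scale (0−5).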

[20] = Mean residence time in Sprague-Dawley rat at 0.2 mg/kg, iv by LC-MS/MS analysis; conditions: in vivo
Brain = test: Drug concentration in C57BL/6 mouse brain at 100 mg/kg, ip administered as single dose; format: ADME, organism-based; conditions: in vivo, read-out: Drug uptake
[21] = Ratio of drug level in brain to plasma of Sprague-Dawley rat at 0.2 mg/kg, iv after 0.25 hrs by LC-MS/MS analysis; conditions: read-out: BPR
Plasma [22] = test: Drug metabolism in rat plasma assessed as 5-chloro-2-(2-chloro-4-(3-methylfuran-2-carboxamido)phenylcarbamoyl)benzoic acid level at 10 uM after 4 hrs by mass spectrometry; format: ADME, cell-free
[23] = molecular target: T1, Metabotropic glutamate receptor 1; test: Positive allosteric modulation of human mGlu1 receptor in HEK293 cells assessed as potentiation of glutamate-induced calcium mobiliztion at 10 uM by Fluo-4AM dye based fluorescence analysis; format: functional, cell-based
Target sequence in this assay (Q13255 19-1194 limits assumed): as the sequence (Q13255 19-1194 limits assumed) above

[24] = Intrinsic clearance in human liver microsomes at 1 uM by LC-MS/MS analysis; format: ADME; conditions: read-out: CLH
Cytochrome P450 3A4 = Cytochrome P450 3A4 (Homo sapiens, UniProt P08684); test: Inhibition of CYP3A4 in human liver microsomes by LC-MS/MS analysis; format: ADME
Chain of Cytochrome P450 3A4 (P08684 whole entry): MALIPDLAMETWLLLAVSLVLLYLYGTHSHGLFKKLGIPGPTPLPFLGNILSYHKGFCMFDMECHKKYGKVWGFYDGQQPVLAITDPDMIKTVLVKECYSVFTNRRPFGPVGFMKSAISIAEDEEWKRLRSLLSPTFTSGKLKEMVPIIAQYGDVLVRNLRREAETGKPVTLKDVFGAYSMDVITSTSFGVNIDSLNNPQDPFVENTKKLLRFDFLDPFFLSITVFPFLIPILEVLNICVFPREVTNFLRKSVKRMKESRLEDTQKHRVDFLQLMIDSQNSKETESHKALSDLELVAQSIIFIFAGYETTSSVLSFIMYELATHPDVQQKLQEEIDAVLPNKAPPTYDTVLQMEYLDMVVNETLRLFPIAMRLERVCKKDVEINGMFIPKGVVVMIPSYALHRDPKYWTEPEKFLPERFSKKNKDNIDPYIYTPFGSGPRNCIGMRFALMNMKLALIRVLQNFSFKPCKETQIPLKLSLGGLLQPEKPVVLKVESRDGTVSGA

[25] = molecular target: T1, Metabotropic glutamate receptor 1; test: Positive allosteric modulation of human mGlu1 receptor in HEK293 cells assessed as potentiation of glutamate-induced calcium mobiliztion by Fluo-4AM dye based fluorescence analysis relative to glutamate; format: functional, cell-based
Target sequence in this assay (Q13255 19-1194 limits assumed): as the sequence (Q13255 19-1194 limits assumed) above

[26] = molecular target: T3, Metabotropic glutamate receptor 4 (Homo sapiens, UniProt Q14833); test: Positive allosteric modulation of human mGlu4 receptor assessed as potentiation of glutamate-induced calcium mobiliztion by cell based assay relative to PHCCC
T3 sequence (Q14833 whole entry): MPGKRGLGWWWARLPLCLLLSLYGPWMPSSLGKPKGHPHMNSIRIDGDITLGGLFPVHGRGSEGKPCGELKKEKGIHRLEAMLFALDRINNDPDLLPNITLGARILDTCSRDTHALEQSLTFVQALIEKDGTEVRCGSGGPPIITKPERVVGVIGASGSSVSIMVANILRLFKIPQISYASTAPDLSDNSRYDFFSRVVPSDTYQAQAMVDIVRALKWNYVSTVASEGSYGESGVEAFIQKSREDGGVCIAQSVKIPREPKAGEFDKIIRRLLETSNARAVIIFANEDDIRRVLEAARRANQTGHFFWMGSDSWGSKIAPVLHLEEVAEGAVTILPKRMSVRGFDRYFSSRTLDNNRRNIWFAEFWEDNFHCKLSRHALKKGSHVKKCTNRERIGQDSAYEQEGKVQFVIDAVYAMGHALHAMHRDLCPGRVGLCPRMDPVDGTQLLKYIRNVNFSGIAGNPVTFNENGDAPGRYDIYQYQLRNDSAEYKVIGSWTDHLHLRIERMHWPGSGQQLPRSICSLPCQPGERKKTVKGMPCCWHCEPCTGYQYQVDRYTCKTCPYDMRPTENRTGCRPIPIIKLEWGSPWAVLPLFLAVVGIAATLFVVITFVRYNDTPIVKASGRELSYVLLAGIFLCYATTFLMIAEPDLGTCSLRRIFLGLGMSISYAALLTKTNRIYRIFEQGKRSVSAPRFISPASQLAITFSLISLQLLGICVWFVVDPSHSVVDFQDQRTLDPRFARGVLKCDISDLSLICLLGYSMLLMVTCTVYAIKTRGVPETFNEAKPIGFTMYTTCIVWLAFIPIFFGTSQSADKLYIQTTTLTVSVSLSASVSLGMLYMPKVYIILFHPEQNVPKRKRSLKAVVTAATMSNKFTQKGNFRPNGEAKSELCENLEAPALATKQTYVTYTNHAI

[27] = molecular target: T3, Metabotropic glutamate receptor 4; test: Positive allosteric modulation of human mGlu4 receptor assessed as potentiation of glutamate-induced calcium mobiliztion by cell based assay; format: functional
[28] = molecular target: Metabotropic glutamate receptor 7 (Homo sapiens) (UniProt Q14831); test: Positive allosteric modulation of mGlu7 receptor (unknown origin) assessed as potentiation of glutamate-induced response by cell-based assay; summary of the method: as §1
[29] = molecular target: Metabotropic glutamate receptor 6 (Homo sapiens) (UniProt O15303); test: Positive allosteric modulation of mGlu6 receptor (unknown origin) assessed as potentiation of glutamate-induced response by cell-based assay; summary of the method: as §1
Plasma [30] = test: Metabolic stability in rat plasma; format: ADME, cell-free
[31] = molecular target: Metabotropic glutamate receptor 1 (Rattus norvegicus) (UniProt P23385); test: Positive allosteric modulation of rat mGlu1 receptor assessed as potentiation of glutamate-induced calcium mobiliztion by cell based assay relative to glutamate; format: functional; summary of the method: as §2
Cytochrome P450 2D6 = Cytochrome P450 2D6 (Homo sapiens, UniProt P10635); test: Inhibition of CYP2D6 in human liver microsomes by LC-MS/MS analysis; format: ADME
Chain of Cytochrome P450 2D6 (P10635 whole entry): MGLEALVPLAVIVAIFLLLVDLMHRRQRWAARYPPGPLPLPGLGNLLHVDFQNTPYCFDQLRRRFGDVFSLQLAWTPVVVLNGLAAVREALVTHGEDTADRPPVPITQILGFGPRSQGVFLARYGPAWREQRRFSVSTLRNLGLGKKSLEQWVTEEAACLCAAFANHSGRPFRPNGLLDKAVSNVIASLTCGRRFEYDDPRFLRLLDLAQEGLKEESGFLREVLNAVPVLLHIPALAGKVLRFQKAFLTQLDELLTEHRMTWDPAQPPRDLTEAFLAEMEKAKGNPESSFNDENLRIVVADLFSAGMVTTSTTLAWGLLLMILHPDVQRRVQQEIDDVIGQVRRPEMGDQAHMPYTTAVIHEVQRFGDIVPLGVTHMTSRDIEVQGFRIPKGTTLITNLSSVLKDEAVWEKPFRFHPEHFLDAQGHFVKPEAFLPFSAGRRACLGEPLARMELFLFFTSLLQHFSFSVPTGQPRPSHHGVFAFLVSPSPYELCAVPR

Mus musculus [32] = test: Toxicity in C57BL/6 mouse assessed as seizure activity at 1 or 3 mg/kg, ip administered as single dose measured after 5 mins; conditions: in vivo
Mus musculus [33] = test: Toxicity in C57BL/6 mouse assessed as seizure activity at 1 mg/kg, ip administered as single dose measured after 5 mins; format: organism-based; conditions: in vivo; summary of the method: as §3
Plasma [34] = test: Fraction unbound in rat plasma; format: ADME, cell-free
Plasma [35] = test: Fraction unbound in human plasma; format: ADME, cell-free
Hippocampus = test: Toxic epileptiform activity in C57BL/6 mouse CA3 region of hippocampus assessed as frequency of spike activity at 50 uM by electrophysiolgy method (reference value: 0.94 +/- 0.06 Hz); format: toxicity, tissue-based
Summary of the method: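 Mouse hippocampal slices with extracellular recording from the CA3 pyramidal cell body layer. Compound (10 μM) or DHPG (50 μM) was bath-applied, and the frequency of spontaneous spikes was compared with baseline. n = 6 per agent, paired t test.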

CC1(C)C2C(=O)N(c3ccc(NC(=O)c4ccccn4)cc3Cl)C(=O)C21 (stereo not drawn)
IC50 [1]: 140 nM

Cc1ccoc1C(=O)Nc1ccc(N2C(=O)c3ccc(Cl)cc3C2=O)c(Cl)c1
IC50 (Cytochrome P450 2C9): > 30000 nM | fold change (FC) [2]: 2 | fold change (FC) [3]: 2 | Drug metabolism (Plasma [4]): metabolite_detected | Drug metabolism (Plasma [5]): metabolite_detected | half-life [6]: 91.1 min | Stability (Plasma [7]): Unstable | fold change (FC) [8]: 2 | Drug metabolism (Plasma [9]): metabolite_detected | fold change (FC) [10]: 2 | concentration at 0.25 h [11]: 108 ng/mL | Activity [12]: < 20% | EC50 [13]: 113 nM | Vdss (Rattus norvegicus): 1.76 L/kg | IC50 (Cytochrome P450 1A2): > 30000 nM | EC50 [14]: 80.9 nM | concentration at 0.25 h [15]: 173 ng/mL | Drug metabolism (Plasma [16]): metabolite_detected | clearance [17]: 33 mL/min/kg | Drug metabolism (Plasma [18]): metabolite_detected | Activity (Mus musculus [19]): Non-toxic | MRT [20]: 53.5 min | concentration (Brain): 1400 nM | Kp at 0.25 h [21]: 0.63 | Drug metabolism (Plasma [22]): metabolite_detected | fold change (FC) [23]: 8.3 | CLint scaled at 1 µM [24]: 2.9 mL/min/kg | IC50 (Cytochrome P450 3A4): > 30000 nM | %max [25]: 94% | %max [26]: 89% | EC50 ([27]; read-out: EC50): 2250 nM | EC50 ([27]; read-out: pEC50 (converted)): 2290 nM | fold change (FC) [28]: 2 | fold change (FC) [29]: 2 | Stability (Plasma [30]): Unstable | %max [31]: 107% | IC50 (Cytochrome P450 2D6): > 30000 nM

C[C@@H](NC(=O)c1ccc(C#Cc2cccc(F)c2)cn1)C(C)(C)O
Activity (Mus musculus [32]): Toxic | Activity (Mus musculus [33]): Toxic

O=C(Nc1nc(C(F)(F)F)co1)C1c2ccccc2Oc2ccccc21
half-life [6]: 54 min | concentration at 0.25 h [11]: 81 ng/mL | Vdss (Rattus norvegicus): 1.34 L/kg | concentration at 0.25 h [15]: 276 ng/mL | clearance [17]: 35 mL/min/kg | Fu (Plasma [34]): 0.003 | Activity (Mus musculus [19]): Non-toxic | Fu (Plasma [35]): 0.014 | MRT [20]: 50 min | Kp at 0.25 h [21]: 0.29 | IC50 (Cytochrome P450 3A4): > 30000 nM | IC50 (Cytochrome P450 2D6): > 30000 nM

N[C@H](C(=O)O)c1cc(O)cc(O)c1
Activity (Hippocampus): 13.8 Hz

O=C(Nc1ccc(N2C(=O)c3cccc(Cl)c3C2=O)c(Cl)c1)c1ncccc1Cl
IC50 (Cytochrome P450 2C9): > 30000 nM | Stability (Plasma [7]): Unstable | concentration at 0.25 h [11]: 284 ng/mL | EC50 [13]: 356 nM | IC50 (Cytochrome P450 1A2): > 30000 nM | EC50 ([14]; hek293): 390 nM | concentration at 0.25 h [15]: 336 ng/mL | IC50 (Cytochrome P450 3A4): > 30000 nM | Stability (Plasma [30]): Unstable | IC50 (Cytochrome P450 2D6): > 30000 nM
